Reference: ChEMBL document CHEMBL1144886, “Structure-based design, synthesis, and antimicrobial activity of indazole-derived SAH/MTA nucleosidase inhibitors” (J Med Chem, 2003)
pKi: −log10 of the molar value. Values after ≈ are worked out from the molar mass of the structure shown.

Assays:
[1] = molecular target: 5'-methylthioadenosine/S-adenosylhomocysteine nucleosidase (Escherichia coli O157:H7, UniProt P0AF14); test: Inhibition of Escherichia coli S-adenosyl homocysteine/methylthioadenosine nucleosidase (MTA/SAH nucleosidase)
Procedure, shortened: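 Recombinant His-tagged E. coli enzyme (IPTG-induced in E. coli, IMAC-purified), 50 pM, incubated 10 min at room temperature with 2.5 μM MTA and inhibitor at 0.005–100 μM; 200 μL final volume. Reaction stopped with TFA. Remaining MTA quantified by RP-HPLC (C8) peak integration, and turnover plotted for IC50. Ki derived using Km 1.0 μM for MTA.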

Streptococcus pyogenes = test: Minimum inhibitory concentration against Streptococcus pyogenes; assay type: functional
Streptococcus pneumoniae = test: Minimum inhibitory concentration against Streptococcus pneumoniae; assay type: functional
Neisseria meningitidis = test: Minimum inhibitory concentration against Neisseria meningitidis; assay type: functional

Sequence of 5'-methylthioadenosine/S-adenosylhomocysteine nucleosidase (P0AF14 whole entry): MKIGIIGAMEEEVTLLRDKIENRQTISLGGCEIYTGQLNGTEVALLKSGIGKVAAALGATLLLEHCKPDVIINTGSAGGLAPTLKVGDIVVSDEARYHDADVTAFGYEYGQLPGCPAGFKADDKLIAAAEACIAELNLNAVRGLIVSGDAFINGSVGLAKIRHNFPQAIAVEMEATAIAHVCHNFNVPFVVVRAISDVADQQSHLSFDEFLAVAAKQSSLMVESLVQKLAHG

SMILES	pKi [1]	MIC (Streptococcus pyogenes) [µM]	MIC (Streptococcus pneumoniae) [µM]	MIC (Neisseria meningitidis) [µM]
CC(C)CNc1cc(NS(=O)(=O)c2cccc(-c3cccc(CCO)c3)c2)cc2c(Cl)[nH]nc12	7.60	–	–	–
Cc1n[nH]c2ccc(NS(=O)(=O)c3ccc(Cl)cc3)cc12	5.40	–	–	–
CN(C)c1cccc2c(S(=O)(=O)Nc3ccc4c[nH]nc4c3)cccc12	6.00	–	–	–
Cc1n[nH]c2c(NCC(C)C)cc(NS(=O)(=O)c3cccc(-c4ccccc4)c3)cc12	6.30	–	–	–
Cc1nccc(-c2cccc(S(=O)(=O)Nc3cc(NCC(C)C)c4[nH]nc(C)c4c3)c2)n1	6.72	–	–	–
O=S(=O)(Nc1cc(NCc2ccccc2)c2[nH]nc(Cl)c2c1)c1ccc(Cl)cc1	5.74	–	–	–
Cc1nccc(-c2cccc(S(=O)(=O)Nc3cc(NCC(C)C)c4n[nH]c(Cl)c4c3)c2)n1	7.44	–	–	–
CN(C)c1cccc2c(S(=O)(=O)Nc3ccc4[nH]ncc4c3)cccc12	5.55	–	–	–
CSc1cccc(-c2cccc(S(=O)(=O)Nc3cc(NCC(C)C)c4[nH]nc(Cl)c4c3)c2)c1	7.77	–	–	–
Cc1cc(-c2cccc(S(=O)(=O)Nc3cc(NCC(C)C)c4n[nH]c(Cl)c4c3)c2)ccc1Cl	8.41	7.5 (≈ 3.78 µg/mL)	7.5 (≈ 3.78 µg/mL)	7.5 (≈ 3.78 µg/mL)
Cc1cc(-c2cccc(S(=O)(=O)Nc3cc(NCC(C)C)c4n[nH]c(Cl)c4c3)c2)ccc1F	7.84	–	–	–
CC(C)CNc1cc(NS(=O)(=O)c2cccc(-c3ccc(Cl)c(Cl)c3)c2)cc2c(Cl)[nH]nc12	8.80	7.5 (≈ 3.93 µg/mL)	7.5 (≈ 3.93 µg/mL)	1.88 (≈ 0.982 µg/mL)
O=S(=O)(Nc1cc(NCCc2ccccc2)c2[nH]nc(Cl)c2c1)c1ccc(Cl)cc1	5.64	–	–	–
O=S(=O)(Nc1cc(NCC2CC2)c2[nH]nc(Cl)c2c1)c1ccc(Cl)cc1	6.30	–	–	–
CC(C)CNc1cc(NS(=O)(=O)c2cccc(-c3ccncc3)c2)cc2c(Cl)[nH]nc12	7.28	> 20	–	10 (≈ 4.56 µg/mL)
Cc1cccc(-c2cccc(S(=O)(=O)Nc3cc(NCC(C)C)c4n[nH]c(Cl)c4c3)c2)c1	7.44	–	–	–
CC(C)CNc1cc(NS(=O)(=O)c2cccc(-c3ccc(Cl)cc3)c2)cc2c(Cl)[nH]nc12	7.90	1.25 (≈ 0.612 µg/mL)	2.5 (≈ 1.22 µg/mL)	2.5 (≈ 1.22 µg/mL)
CC(C)CNc1cc(NS(=O)(=O)c2cccc(-c3cnc4ccccc4c3)c2)cc2c(Cl)[nH]nc12	7.97	–	–	–
CCNc1cc(NS(=O)(=O)c2ccc(Cl)cc2)cc2c(Cl)[nH]nc12	5.57	–	–	–
CC(C)(C)CCNc1cc(NS(=O)(=O)c2ccc(Cl)cc2)cc2c(Cl)[nH]nc12	5.19	–	–	–

SMILES	pKi [1]	MIC (Streptococcus pyogenes) [µM]	MIC (Streptococcus pneumoniae) [µM]	MIC (Neisseria meningitidis) [µM]
Cc1n[nH]c2c(NCC(C)C)cc(NS(=O)(=O)c3cccc(-c4ccncc4)c3)cc12	6.62	–	–	–
Cc1n[nH]c2c(NCC(C)C)cc(NS(=O)(=O)c3cccc(-c4cccc(C(F)(F)F)c4)c3)cc12	7.70	> 20	–	20 (≈ 10.1 µg/mL)
CC(C)CNc1cc(NS(=O)(=O)c2cccc(-c3ccccc3)c2)cc2c(Cl)[nH]nc12	7.03	> 20	–	2.5 (≈ 1.14 µg/mL)
CC(C)CNc1cc(NS(=O)(=O)c2cccc(-c3ccc(F)c(F)c3)c2)cc2c(Cl)[nH]nc12	8.09	–	–	–
CC(=O)Nc1cc(NS(=O)(=O)c2ccc(Cl)cc2)cc2c(Cl)[nH]nc12	4.96	7.5 (≈ 2.99 µg/mL)	5 (≈ 2 µg/mL)	5 (≈ 2 µg/mL)
CN(C)c1cccc2c(S(=O)(=O)Nc3ccc4[nH]nc(Cl)c4c3)cccc12	4.66	–	–	–
Cc1cc(-c2cccc(S(=O)(=O)Nc3cc(NCC(C)C)c4n[nH]c(Cl)c4c3)c2)ccn1	7.55	–	–	–
CCc1cccc(-c2cccc(S(=O)(=O)Nc3cc(NCC(C)C)c4[nH]nc(C)c4c3)c2)c1	6.90	–	–	–
Cc1cccc(-c2cccc(S(=O)(=O)Nc3cc(NCC(C)C)c4[nH]nc(C)c4c3)c2)c1	7.00	> 20	–	20 (≈ 8.97 µg/mL)
Cc1n[nH]c2ccc(NS(=O)(=O)c3cccc4c(N(C)C)cccc34)cc12	4.19	–	–	–
O=S(=O)(Nc1ccc2[nH]nc(Cl)c2c1)c1ccc(Cl)cc1	5.28	–	–	–
CC(C)CNc1cc(NS(=O)(=O)c2ccc(Cl)cc2)cc2c(Cl)[nH]nc12	6.12	> 20	–	5 (≈ 2.07 µg/mL)
CC(C)CNc1cc(NS(=O)(=O)c2cccc(-c3ccc(F)c(Cl)c3)c2)cc2c(Cl)[nH]nc12	8.47	3.75 (≈ 1.9 µg/mL)	3.75 (≈ 1.9 µg/mL)	1.88 (≈ 0.951 µg/mL)
CC(C)CNc1cc(NS(=O)(=O)c2cccc(-c3cccc(C(F)(F)F)c3)c2)cc2c(Cl)[nH]nc12	7.96	–	–	–
CC(C)=CCNc1cc(NS(=O)(=O)c2ccc(Cl)cc2)cc2c(Cl)[nH]nc12	5.66	–	–	–
CC(C)CNc1cc(NS(=O)(=O)c2cccc(-c3ccc(C(F)(F)F)cc3)c2)cc2c(Cl)[nH]nc12	7.89	> 20	–	5 (≈ 2.61 µg/mL)
CC(C)CCNc1cc(NS(=O)(=O)c2ccc(Cl)cc2)cc2c(Cl)[nH]nc12	5.31	–	–	–
O=S(=O)(Nc1ccc2c[nH]nc2c1)c1ccc(Cl)cc1	4.77	–	–	–
CC(C)(C)CNc1cc(NS(=O)(=O)c2ccc(Cl)cc2)cc2c(Cl)[nH]nc12	5.92	–	–	–
O=S(=O)(Nc1ccc2[nH]ncc2c1)c1ccc(Cl)cc1	4.57	–	–	–
